Measured values from ChEMBL document CHEMBL1128448, “Synthesis and antifungal activity of new azole derivatives containing an N-acylmorpholine ring” (1995).
In brackets after ≈: the same amount, converted by molar mass.

Legend:
[1] = system: Aspergillus flavus; test: In vitro evaluation of minimum inhibitory concentration against Aspergillus flavus 19; type: functional; conditions: Aspergillus flavus; read-out: MIC
Outline: (§1)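 Stocks are 800 μg/mL in 50% ethanol. Each plate gets 10 μL of inoculum at 10^5 cfu/mL. Incubation at 25 °C, 48 h for yeasts and 120 h for dermatophytes and molds. Organisms are ATCC strains or clinical isolates.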

[2] = system: Kluyveromyces marxianus; test: In vitro evaluation of minimum inhibitory concentration against Candida pseudotropicalis 13; type: functional; conditions: Kluyveromyces marxianus; read-out: MIC; outline: as §1
[3] = system: Mus sp.; test: In vivo evaluation of % survival rate after peroral administration on 9th day at dose 2.5 mg/kg; type: functional; conditions: Mus sp., po
[4] = system: Mus sp.; test: In vivo evaluation of % survival rate after peroral administration on 5th day at dose 1 mg/kg; type: functional; conditions: Mus sp., po
[5] = system: Mus sp.; test: In vivo evaluation of % survival rate after peroral administration on 7th day at dose 1 mg/kg; type: functional
[6] = system: Mus sp.; test: In vivo evaluation of % survival rate after peroral administration on 3rd day at dose 2.5 mg/kg; type: functional; conditions: Mus sp., po
[7] = system: Microsporum canis; test: In vitro evaluation of minimum inhibitory concentration against Microsporum canis 47; type: functional; conditions: Microsporum canis; read-out: MIC; outline: as §1
[8] = system: Candida albicans; test: In vitro evaluation of minimum inhibitory concentration against Candida albicans 76; type: functional; conditions: Candida albicans; read-out: MIC; outline: as §1
[9] = system: Mus sp.; test: In vivo evaluation of % survival rate after peroral administration on 9th day at dose 1 mg/kg; type: functional
[10] = system: Trichophyton benhamiae; test: In vitro evaluation of minimum inhibitory concentration against Trichophyton mentagrophytes 23; type: functional, Arthroderma benhamiae; conditions: Trichophyton benhamiae; read-out: MIC; outline: as §1
[11] = system: Candida albicans; test: In vivo evaluation of minimum inhibitory concentration against Candida albicans 60; type: functional; conditions: Candida albicans; read-out: MIC
Outline: (§2)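 Broth macrodilution MIC following NCCLS M27-P, in RPMI-1640 buffered with 0.165 M MOPS. Fluconazole was dissolved in water and other drugs in DMSO. C. parapsilosis ATCC 22019 served as the reference strain in every run. MIC was the lowest concentration giving turbidity at or below the 80% inhibition standard.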

[12] = system: Nakaseomyces glabratus; test: In vitro evaluation of minimum inhibitory concentration against Torulopsis glabrata 78; type: functional; conditions: Nakaseomyces glabratus; read-out: MIC; outline: as §1
[13] = system: Mus sp.; test: In vivo evaluation of % survival rate after peroral administration on 7th day at dose 2.5 mg/kg; type: functional; conditions: Mus sp., po
[14] = system: Aspergillus niger; test: In vitro evaluation of minimum inhibitory concentration against Aspergillus niger 18; type: functional; conditions: Aspergillus niger; read-out: MIC; outline: as §1
[15] = system: Mus sp.; test: In vivo evaluation of % survival rate after peroral administration on 3rd day at dose 1 mg/kg; type: functional; conditions: Mus sp., po
[16] = system: Nannizzia gypsea; test: In vitro evaluation of minimum inhibitory concentration against Microsporum gypseum 22; type: functional; conditions: Nannizzia gypsea; read-out: MIC; outline: as §1
[17] = system: Rhodotorula mucilaginosa; test: In vitro evaluation of minimum inhibitory concentration against Rhodotorula rubra 16; type: functional; conditions: Rhodotorula mucilaginosa; read-out: MIC; outline: as §1
[18] = system: Meyerozyma guilliermondii; test: In vitro evaluation of minimum inhibitory concentration against Candida guilliermondii 26; type: functional; conditions: Meyerozyma guilliermondii; read-out: MIC; outline: as §1
[19] = system: Pichia kudriavzevii; test: In vitro evaluation of minimum inhibitory concentration against Candida krusei 70; type: functional; conditions: Pichia kudriavzevii; read-out: MIC; outline: as §1
[20] = system: Trichophyton rubrum; test: In vitro evaluation of minimum inhibitory concentration against Trichophyton rubrum 90; type: functional; conditions: Trichophyton rubrum; read-out: MIC; outline: as §1
[21] = system: Candida tropicalis; test: In vitro evaluation of minimum inhibitory concentration against Candida tropicalis 2.11; type: functional; conditions: Candida tropicalis; read-out: MIC; outline: as §1
[22] = system: Aspergillus fumigatus; test: In vitro evaluation of minimum inhibitory concentration against Aspergillus fumigatus 33; type: functional; conditions: Aspergillus fumigatus; read-out: MIC; outline: as §1
[23] = system: Candida albicans; test: In vivo evaluation of minimum inhibitory concentration against Candida albicans 406; type: functional; conditions: Candida albicans; read-out: MIC; outline: as §2
[24] = system: Candida parapsilosis; test: In vitro evaluation of minimum inhibitory concentration against Candida parapsilosis 61; type: functional; conditions: Lodderomyces parapsilosis; read-out: MIC; outline: as §1
[25] = system: Mus sp.; test: In vivo evaluation of % survival rate after peroral administration on 5th day at dose 2.5 mg/kg; type: functional; conditions: Mus sp., po

C[C@H]1N(C(=O)c2ccc(C(F)(F)F)cc2)C[C@H](O)O[C@@]1(Cn1cncn1)c1ccc(Cl)cc1Cl (racemic)
MIC [1]: 20 µg/mL (≈ 38.8 µM) | MIC [2]: 0.15 µg/mL (≈ 0.291 µM) | survival at 2.5 mg/kg [3]: 100% | survival at 1 mg/kg [4]: 100% | survival at 1 mg/kg ([5]; Mus sp., po): 90% | survival at 2.5 mg/kg [6]: 100% | MIC [7]: 40 µg/mL (≈ 77.6 µM) | MIC [8]: 5 µg/mL (≈ 9.7 µM) | survival at 1 mg/kg ([9]; Mus sp., po): 70% | MIC [10]: 40 µg/mL (≈ 77.6 µM) | MIC [11]: 1.25 µg/mL (≈ 2.43 µM) | MIC [12]: 20 µg/mL (≈ 38.8 µM) | survival at 2.5 mg/kg [13]: 100% | MIC [14]: > 80 µg/mL | survival at 1 mg/kg [15]: 100% | MIC [16]: 40 µg/mL (≈ 77.6 µM) | MIC [17]: 2.5 µg/mL (≈ 4.85 µM) | MIC [18]: 5 µg/mL (≈ 9.7 µM) | MIC [19]: 10 µg/mL (≈ 19.4 µM) | MIC [20]: 40 µg/mL (≈ 77.6 µM) | MIC [21]: 20 µg/mL (≈ 38.8 µM) | MIC [22]: 20 µg/mL (≈ 38.8 µM) | MIC [23]: 0.63 µg/mL (≈ 1.22 µM) | MIC [24]: 2.5 µg/mL (≈ 4.85 µM) | survival at 2.5 mg/kg [25]: 100%

C[C@H]1N(C(=O)c2ccc(C(F)(F)F)cc2)CC(=O)O[C@@]1(Cn1cncn1)c1ccc(F)cc1F (racemic)
MIC [1]: > 80 µg/mL | MIC [2]: 80 µg/mL (≈ 167 µM) | survival at 2.5 mg/kg [3]: 70% | survival at 1 mg/kg [4]: 85% | Survival ([5]; route oral, 1 mg/kg): 30% | survival at 2.5 mg/kg [6]: 100% | MIC [7]: > 80 µg/mL | MIC [8]: > 80 µg/mL | Survival ([9]; route oral, 1 mg/kg): 0% | MIC [10]: > 80 µg/mL | MIC [11]: 80 µg/mL (≈ 167 µM) | MIC [12]: > 80 µg/mL | survival at 2.5 mg/kg [13]: 95% | MIC [14]: > 80 µg/mL | survival at 1 mg/kg [15]: 95% | MIC [16]: > 80 µg/mL | MIC [17]: > 80 µg/mL | MIC [18]: > 80 µg/mL | MIC [19]: > 80 µg/mL | MIC [20]: > 80 µg/mL | MIC [21]: > 80 µg/mL | MIC [22]: > 80 µg/mL | MIC [23]: 40 µg/mL (≈ 83.3 µM) | MIC [24]: > 80 µg/mL | survival at 2.5 mg/kg [25]: 100%
